# According to the M2OR odorant receptor database:
# Positions count from the first letter of the chain named.
# How the values were obtained:
# Settings in all cases: stereoisomer not certain
# [1] = system: T1, O10A2 H43R H207R K258T
# T1 sequence (whole entry): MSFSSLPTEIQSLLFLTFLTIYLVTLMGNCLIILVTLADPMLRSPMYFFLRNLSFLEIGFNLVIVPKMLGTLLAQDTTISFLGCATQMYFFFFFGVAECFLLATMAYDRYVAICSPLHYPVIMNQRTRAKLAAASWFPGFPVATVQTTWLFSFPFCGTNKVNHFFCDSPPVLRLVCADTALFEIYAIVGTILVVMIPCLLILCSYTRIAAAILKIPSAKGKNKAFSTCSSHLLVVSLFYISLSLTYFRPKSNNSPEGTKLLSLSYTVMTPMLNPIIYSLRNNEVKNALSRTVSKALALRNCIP
# Summary of the method: (§1)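 Each receptor–molecule pair is labelled responsive or non-responsive (inactive) according to whether the original authors judged the measured signal statistically different from baseline. The data were taken from the main text and supplementary material of published papers and checked for typos and inconsistencies. Assay methods differed by source, with transient luciferase assays in mammalian cell lines being common.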
# [2] = system: T2, O10A3 C8G
# T2 sequence (whole entry): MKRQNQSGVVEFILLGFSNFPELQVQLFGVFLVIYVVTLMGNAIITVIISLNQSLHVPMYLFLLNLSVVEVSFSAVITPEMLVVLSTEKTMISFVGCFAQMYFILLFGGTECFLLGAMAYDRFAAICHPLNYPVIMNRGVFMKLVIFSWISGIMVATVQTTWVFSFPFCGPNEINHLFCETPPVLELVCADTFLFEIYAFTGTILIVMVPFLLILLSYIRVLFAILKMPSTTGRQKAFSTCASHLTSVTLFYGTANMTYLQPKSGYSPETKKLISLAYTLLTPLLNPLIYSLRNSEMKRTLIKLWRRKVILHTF
# Summary of the method: as §1
# [3] = system: T3, O10A6
# T3 sequence (whole entry): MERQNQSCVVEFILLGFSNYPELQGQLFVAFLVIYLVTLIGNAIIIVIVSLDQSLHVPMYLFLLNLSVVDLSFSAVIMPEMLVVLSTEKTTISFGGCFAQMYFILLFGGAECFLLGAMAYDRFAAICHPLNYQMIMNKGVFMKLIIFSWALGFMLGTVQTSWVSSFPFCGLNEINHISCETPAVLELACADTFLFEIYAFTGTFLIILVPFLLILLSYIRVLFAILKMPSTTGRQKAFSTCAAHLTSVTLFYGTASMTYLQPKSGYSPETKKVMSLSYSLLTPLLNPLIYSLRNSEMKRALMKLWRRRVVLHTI
# Summary of the method: as §1
# [4] = system: T4, O10AD G65C
# T4 sequence (whole entry): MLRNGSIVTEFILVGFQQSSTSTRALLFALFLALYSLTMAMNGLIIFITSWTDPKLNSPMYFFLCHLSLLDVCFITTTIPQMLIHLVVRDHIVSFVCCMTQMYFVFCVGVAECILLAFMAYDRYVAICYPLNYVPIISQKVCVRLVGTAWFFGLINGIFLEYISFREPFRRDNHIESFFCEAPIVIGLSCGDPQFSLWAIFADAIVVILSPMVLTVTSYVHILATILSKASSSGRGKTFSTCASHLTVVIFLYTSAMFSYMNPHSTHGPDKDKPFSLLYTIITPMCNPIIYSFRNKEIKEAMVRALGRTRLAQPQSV
# Summary of the method: as §1
# [5] = system: T5, O10D3 V134A R197K
# T5 sequence (whole entry): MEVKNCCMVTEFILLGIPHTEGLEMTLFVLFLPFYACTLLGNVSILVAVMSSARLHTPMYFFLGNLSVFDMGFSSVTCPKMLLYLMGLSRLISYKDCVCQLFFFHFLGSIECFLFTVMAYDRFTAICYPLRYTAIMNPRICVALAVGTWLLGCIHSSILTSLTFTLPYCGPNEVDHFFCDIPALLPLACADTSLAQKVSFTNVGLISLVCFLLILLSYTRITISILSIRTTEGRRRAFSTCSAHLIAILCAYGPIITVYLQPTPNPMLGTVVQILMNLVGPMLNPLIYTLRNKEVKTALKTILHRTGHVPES
# Summary of the method: as §1
# [6] = system: T6, O10G4 L24P V195E
# T6 sequence (whole entry): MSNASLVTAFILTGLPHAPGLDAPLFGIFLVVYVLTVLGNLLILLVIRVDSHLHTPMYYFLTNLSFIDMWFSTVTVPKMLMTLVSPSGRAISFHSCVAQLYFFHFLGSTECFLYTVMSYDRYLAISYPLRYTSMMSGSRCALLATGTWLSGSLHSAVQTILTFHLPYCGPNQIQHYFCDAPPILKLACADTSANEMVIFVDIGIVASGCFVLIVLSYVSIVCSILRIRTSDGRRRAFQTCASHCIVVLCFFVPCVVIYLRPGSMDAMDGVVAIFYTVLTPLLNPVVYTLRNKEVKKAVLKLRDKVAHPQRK
# Summary of the method: as §1
# [7] = system: T7, O10G7 A18V P19Q G20A
# T7 sequence (whole entry): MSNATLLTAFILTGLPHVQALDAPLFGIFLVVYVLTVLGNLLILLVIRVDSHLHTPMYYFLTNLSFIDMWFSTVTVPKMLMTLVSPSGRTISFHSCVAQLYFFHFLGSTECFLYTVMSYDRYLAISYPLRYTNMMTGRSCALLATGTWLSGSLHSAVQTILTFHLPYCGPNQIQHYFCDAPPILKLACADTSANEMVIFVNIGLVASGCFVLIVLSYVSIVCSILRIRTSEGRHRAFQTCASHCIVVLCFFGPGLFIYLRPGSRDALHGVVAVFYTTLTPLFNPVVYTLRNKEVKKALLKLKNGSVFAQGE
# Summary of the method: as §1
# [8] = system: T8, O10G7 I28V
# T8 sequence (whole entry): T7 sequence (whole entry) with V18A, Q19P, A20G, I28V
# Summary of the method: as §1
# [9] = system: T9, O10H2
# T9 sequence (whole entry): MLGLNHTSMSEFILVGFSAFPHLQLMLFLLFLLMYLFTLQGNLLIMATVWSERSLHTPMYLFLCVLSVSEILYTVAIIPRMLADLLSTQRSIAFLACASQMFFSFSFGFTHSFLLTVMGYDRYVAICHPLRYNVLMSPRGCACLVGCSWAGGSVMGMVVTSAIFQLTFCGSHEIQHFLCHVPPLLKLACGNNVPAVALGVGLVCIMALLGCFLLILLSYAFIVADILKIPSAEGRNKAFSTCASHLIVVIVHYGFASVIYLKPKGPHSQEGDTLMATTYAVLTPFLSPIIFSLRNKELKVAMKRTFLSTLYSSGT
# Summary of the method: as §1
# [10] = system: T10, O10H3 R54H
# T10 sequence (whole entry): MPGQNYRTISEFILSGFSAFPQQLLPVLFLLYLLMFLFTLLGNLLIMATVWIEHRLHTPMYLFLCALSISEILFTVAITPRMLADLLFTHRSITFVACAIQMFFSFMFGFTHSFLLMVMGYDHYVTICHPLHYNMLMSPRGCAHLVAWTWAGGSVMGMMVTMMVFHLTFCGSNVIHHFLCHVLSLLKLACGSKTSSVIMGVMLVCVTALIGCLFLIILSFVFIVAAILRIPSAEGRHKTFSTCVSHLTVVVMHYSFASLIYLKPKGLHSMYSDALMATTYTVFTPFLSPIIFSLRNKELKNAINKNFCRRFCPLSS
# Summary of the method: as §1
# [11] = system: T11, O10H4 I50V
# T11 sequence (whole entry): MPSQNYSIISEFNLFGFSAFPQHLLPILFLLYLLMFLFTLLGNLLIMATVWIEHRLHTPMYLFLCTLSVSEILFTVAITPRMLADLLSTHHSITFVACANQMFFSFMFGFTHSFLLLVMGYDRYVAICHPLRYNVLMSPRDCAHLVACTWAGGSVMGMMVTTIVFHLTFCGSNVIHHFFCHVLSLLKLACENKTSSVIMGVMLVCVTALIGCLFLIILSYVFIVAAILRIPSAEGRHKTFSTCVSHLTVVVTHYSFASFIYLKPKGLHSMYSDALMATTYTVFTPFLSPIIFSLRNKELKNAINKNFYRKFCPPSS
# Summary of the method: as §1
# [12] = system: T12, O10H5 S268Y
# T12 sequence (whole entry): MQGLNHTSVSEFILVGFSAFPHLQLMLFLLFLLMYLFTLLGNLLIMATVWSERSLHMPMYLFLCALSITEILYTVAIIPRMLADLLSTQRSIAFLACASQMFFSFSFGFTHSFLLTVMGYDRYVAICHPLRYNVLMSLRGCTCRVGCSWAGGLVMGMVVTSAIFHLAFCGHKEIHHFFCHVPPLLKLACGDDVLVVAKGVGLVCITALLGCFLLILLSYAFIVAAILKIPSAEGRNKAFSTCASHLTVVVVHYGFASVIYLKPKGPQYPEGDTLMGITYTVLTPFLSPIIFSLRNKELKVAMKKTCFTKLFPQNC
# Summary of the method: as §1
# [13] = system: T13, O10J1 M62I I103M
# T13 sequence (whole entry): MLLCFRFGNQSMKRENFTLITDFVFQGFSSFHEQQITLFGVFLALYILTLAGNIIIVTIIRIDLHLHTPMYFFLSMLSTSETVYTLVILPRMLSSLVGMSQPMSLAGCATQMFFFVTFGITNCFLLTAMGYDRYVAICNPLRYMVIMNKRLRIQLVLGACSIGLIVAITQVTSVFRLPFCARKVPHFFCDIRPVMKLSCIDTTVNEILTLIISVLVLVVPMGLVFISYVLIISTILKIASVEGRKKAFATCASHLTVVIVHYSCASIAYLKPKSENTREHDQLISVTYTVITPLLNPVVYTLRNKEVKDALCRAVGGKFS
# Summary of the method: as §1
# [14] = system: T14, O10J1 M62I
# T14 sequence (whole entry): T13 sequence (whole entry) with M103I
# Summary of the method: as §1
# [15] = system: T15, O10J3 Q235R E319G
# T15 sequence (whole entry): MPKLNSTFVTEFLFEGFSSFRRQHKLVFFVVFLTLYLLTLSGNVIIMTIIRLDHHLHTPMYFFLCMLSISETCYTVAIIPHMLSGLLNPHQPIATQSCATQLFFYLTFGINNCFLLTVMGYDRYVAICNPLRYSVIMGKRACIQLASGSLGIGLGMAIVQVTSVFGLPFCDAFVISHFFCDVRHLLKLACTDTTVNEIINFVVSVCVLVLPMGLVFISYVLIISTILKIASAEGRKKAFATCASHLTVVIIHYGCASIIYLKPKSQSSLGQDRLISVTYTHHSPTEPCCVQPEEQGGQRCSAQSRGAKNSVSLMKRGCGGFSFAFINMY
# Summary of the method: as §1
# [16] = system: T16, O10P1 R195K
# T16 sequence (whole entry): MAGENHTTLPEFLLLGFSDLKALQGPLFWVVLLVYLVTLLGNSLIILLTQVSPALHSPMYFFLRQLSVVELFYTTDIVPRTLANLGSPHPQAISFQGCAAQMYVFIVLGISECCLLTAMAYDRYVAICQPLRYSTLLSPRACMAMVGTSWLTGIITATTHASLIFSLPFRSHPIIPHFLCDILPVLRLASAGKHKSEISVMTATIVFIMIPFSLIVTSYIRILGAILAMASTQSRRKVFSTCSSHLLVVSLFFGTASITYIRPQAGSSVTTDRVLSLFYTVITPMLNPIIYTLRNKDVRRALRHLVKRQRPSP
# Summary of the method: as §1
# [17] = system: T17, O10Q1 E12D
# T17 sequence (whole entry): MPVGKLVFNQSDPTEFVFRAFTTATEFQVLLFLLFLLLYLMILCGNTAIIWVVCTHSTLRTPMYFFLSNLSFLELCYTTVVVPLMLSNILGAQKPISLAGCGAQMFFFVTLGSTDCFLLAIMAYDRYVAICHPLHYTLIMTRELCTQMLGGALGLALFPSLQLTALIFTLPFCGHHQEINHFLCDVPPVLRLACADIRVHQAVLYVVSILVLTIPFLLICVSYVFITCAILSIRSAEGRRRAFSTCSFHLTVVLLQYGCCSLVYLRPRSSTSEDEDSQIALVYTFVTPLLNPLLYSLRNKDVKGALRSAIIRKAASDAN
# Summary of the method: as §1
# [18] = system: T18, O10Q1 Q10R E12D
# T18 sequence (whole entry): T17 sequence (whole entry) with Q10R
# Summary of the method: as §1
# 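Further: active if original authors judged signal statistically different from baseline.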
Compound,odorant receptor agonist call [1],odorant receptor agonist call [2],odorant receptor agonist call [3],odorant receptor agonist call [4],odorant receptor agonist call [5],odorant receptor agonist call [6],odorant receptor agonist call [7],odorant receptor agonist call [8],odorant receptor agonist call [9],odorant receptor agonist call [10],odorant receptor agonist call [11],odorant receptor agonist call [12],odorant receptor agonist call [13],odorant receptor agonist call [14],odorant receptor agonist call [15],odorant receptor agonist call [16],odorant receptor agonist call [17],odorant receptor agonist call [18]
CCC1OC(=O)C(O)=C1C (stereo not drawn),inactive,inactive,inactive,inactive,inactive,inactive,inactive,inactive,inactive,inactive,inactive,inactive,inactive,inactive,inactive,inactive,inactive,inactive
CCCCC=CCCCCC=O,–,–,active,–,–,–,–,–,–,–,–,–,–,–,–,–,–,–
CCCCCCC=CCCC=O,inactive,inactive,active,inactive,inactive,inactive,inactive,inactive,inactive,inactive,inactive,inactive,inactive,inactive,inactive,inactive,inactive,inactive
CCCCC=CCCC=O,–,–,active,–,–,–,–,–,–,–,–,–,–,–,–,–,–,–
